Values after ≈ are worked out from the molar mass of the structure shown.
What was measured:
[1] = tested on: Human immunodeficiency virus 1; test: Inhibition of [3H]BMS-488043 binding to HIV-1 isolate JRFL gp120 assessed as association half life after 60 mins by scintillation counting method
[2] = tested on: Human immunodeficiency virus 1; test: Inhibition of [3H]BMS-488043 binding to HIV-1 isolate JRFL gp120 assessed as dissociation half life incubated for 60 mins followed by CD4 addition by scintillation counting method
[3] = Dissociation constant, pKa of the compound; format: physicochemical
[4] = Protein binding in human plasma; format: ADME, cell-free; conditions: read-out: PPB (converted)
[5] = Competitive inhibition of soluble CD4 binding to HIV-1 gp120 after 2 hrs by ELISA; design: species or system Human immunodeficiency virus 1
[6] = Inhibition of [3H]BMS-488043 binding to HIV-1 isolate JRFL gp120 after 60 mins by scintillation counting method; design: species or system Human immunodeficiency virus 1
[7] = tested on: Human immunodeficiency virus 1; test: Antiviral activity against HIV1 infected in human assessed as decrease in viral load in plasma at 800 mg bid measured on day 8; format: functional
Outline: (§1)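 Eight-day monotherapy in HIV-1-infected subjects: 800 or 1800 mg given BID with a high-fat meal (n = 12 per arm, placebo n = 6). Plasma viral load was measured on day 8 and reported as mean decline in log10 copies/mL.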

[8] = Half life in human administered as capsule; format: ADME; conditions: po
[9] = tested on: Human immunodeficiency virus 1; test: Antiviral activity against HIV-1 JR-FL infected in human PM1 cells harboring CCR5 co-receptor after 4 to 6 days by p24 ELISA; format: functional, cell-based; conditions: Human immunodeficiency virus 1, JR-FL
[10] = tested on: Human immunodeficiency virus 1; test: Antiviral activity against HIV-1 SF-162 infected in human PM1 cells harboring CCR5 co-receptor after 4 to 6 days by p24 ELISA; format: functional, cell-based; conditions: Human immunodeficiency virus 1, SF-162
[11] = tested on: Human immunodeficiency virus 1; test: Antiviral activity against HIV-1 Bal infected in human PM1 cells harboring CCR5 co-receptor after 4 to 6 days by p24 ELISA; format: functional, cell-based; conditions: Human immunodeficiency virus 1, Bal
[12] = tested on: Human immunodeficiency virus 1; test: Antiviral activity against HIV-1 LAI infected in human MT2 cells harboring CXCR4 co-receptor after 4 to 6 days; format: functional, cell-based; conditions: Human immunodeficiency virus 1, LAI
[13] = tested on: Human immunodeficiency virus 1; test: Antiviral activity against HIV-1 NL4 - 3 infected in human MT2 cells harboring CXCR4 co-receptor after 4 to 6 days; format: functional, cell-based; conditions: Human immunodeficiency virus 1, NL4 - 3, MT2
[14] = tested on: Human immunodeficiency virus 1; test: Antiviral activity against HIV-1 isolate MN infected in human MT2 cells harboring CXCR4 co-receptor after 4 to 6 days; format: functional, cell-based; conditions: Human immunodeficiency virus 1, isolate MN
[15] = tested on: Human immunodeficiency virus 1; test: Antiviral activity against HIV-1 3B infected in human MT2 cells harboring CXCR4 co-receptor after 4 to 6 days; format: functional, cell-based; conditions: Human immunodeficiency virus 1, 3B
[16] = tested on: Human immunodeficiency virus 1; test: Antiviral activity against HIV-1 RF infected in human MT2 cells harboring CXCR4 co-receptor after 4 to 6 days; format: functional, cell-based; conditions: Human immunodeficiency virus 1, RF
[17] = tested on: Human immunodeficiency virus 1; test: Antiviral activity against HIV-1 89.6 infected in human PM1 cells harboring dual co-receptors after 4 to 6 days by p24 ELISA; format: functional, cell-based; conditions: Human immunodeficiency virus 1, 89.6, PM1
[18] = tested on: Human immunodeficiency virus 1; test: Antiviral activity against HIV1 infected in human assessed as decrease in viral load in plasma at 1800 mg bid measured on day 8; format: functional; outline: as §1
[19] = Aqueous solubility of the compound at pH 2 to 9; format: physicochemical
[20] = Oral bioavailability in rat dosed as suspension; format: ADME, organism-based; conditions: in vivo
[21] = tested on: Human immunodeficiency virus 1; test: Antiviral activity against HIV 1 isolate JRFL by single cycle infectivity assay; format: functional; conditions: Human immunodeficiency virus 1, isolate JRFL
Outline: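 HEK293T producer cells cotransfected with a proviral HIV-1 LAI-Δenv-luc plasmid (firefly luciferase in place of env) and an LTR-driven JR-FL env plasmid. The resulting pseudotyped virions complete only one replication round; infection is read out as luciferase signal.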

[22] = tested on: Human immunodeficiency virus 1; test: Antiviral activity against HIV-1 subtype A by p24 ELISA; format: functional; conditions: Human immunodeficiency virus 1, subtype A
[23] = tested on: Human immunodeficiency virus 1; test: Antiviral activity against HIV-1 subtype B by p24 ELISA; format: functional; conditions: Human immunodeficiency virus 1, subtype B
[24] = tested on: Human immunodeficiency virus 1; test: Antiviral activity against HIV-1 subtype C by p24 ELISA; format: functional; conditions: Human immunodeficiency virus 1, subtype C
[25] = tested on: Human immunodeficiency virus 1; test: Antiviral activity against HIV-1 isolate CRF01_AE by p24 ELISA; format: functional; conditions: Human immunodeficiency virus 1, isolate CRF01_AE
[26] = tested on: Human immunodeficiency virus 1; test: Antiviral activity against HIV-1 subtype F by p24 ELISA; format: functional; conditions: Human immunodeficiency virus 1, subtype F
[27] = tested on: Human immunodeficiency virus 1; test: Antiviral activity against HIV-1 F1 by p24 ELISA; format: functional; conditions: Human immunodeficiency virus 1, F1
[28] = tested on: Human immunodeficiency virus 1; test: Antiviral activity against HIV-1 isolate CRF_BF by p24 ELISA; format: functional; conditions: Human immunodeficiency virus 1, isolate CRF_BF
[29] = tested on: Human immunodeficiency virus 1; test: Antiviral activity against HIV-1 isolate CRF02_AG by p24 ELISA; format: functional; conditions: Human immunodeficiency virus 1, isolate CRF02_AG
[30] = Aqueous solubility of the compound at pH 7.4; format: physicochemical
Homo sapiens [31] = species: Homo sapiens; test: Half life in human assessed as 1-(4-benzoylpiperazin-1-yl)-2-(4-methoxy-7-(3-methyl-1H-1,2,4-triazol-1-yl)-1H-pyrrolo[2,3-c]pyridin-3-yl)ethane-1,2-dione level; format: ADME
[32] = Aqueous solubility of the compound at pH 1.5 to 8.2; format: physicochemical
Outline: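 Aqueous solubility measured over pH 1.5−8.2 at room temperature.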

Rattus norvegicus = test: Oral bioavailability in rat assessed as 1-(4-benzoylpiperazin-1-yl)-2-(4-methoxy-7-(3-methyl-1H-1,2,4-triazol-1-yl)-1H-pyrrolo[2,3-c]pyridin-3-yl)ethane-1,2-dione level; format: ADME, organism-based; conditions: in vivo
Canis familiaris = test: Oral bioavailability in dog assessed as 1-(4-benzoylpiperazin-1-yl)-2-(4-methoxy-7-(3-methyl-1H-1,2,4-triazol-1-yl)-1H-pyrrolo[2,3-c]pyridin-3-yl)ethane-1,2-dione level; format: ADME, organism-based, Canis lupus familiaris; conditions: in vivo
Rhesus monkey = test: Oral bioavailability in monkey assessed as 1-(4-benzoylpiperazin-1-yl)-2-(4-methoxy-7-(3-methyl-1H-1,2,4-triazol-1-yl)-1H-pyrrolo[2,3-c]pyridin-3-yl)ethane-1,2-dione level; format: ADME, organism-based, Macaca mulatta; conditions: in vivo
Cytochrome P450 3A4 = Cytochrome P450 3A4 (Homo sapiens, UniProt P08684); test: Inhibition of CYP3A4 (unknown origin); format: ADME
Homo sapiens [33] = species: Homo sapiens; test: Tmax in human assessed as 1-(4-benzoylpiperazin-1-yl)-2-(4,7-dimethoxy-1H-pyrrolo[2,3-c]pyridin-3-yl)ethane-1,2-dione level; format: ADME
Outline: (§2)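 Healthy volunteers received the phosphonooxymethyl prodrug orally over 25 to 800 mg. Plasma levels of the released parent were followed to derive tmax and t1/2.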

Homo sapiens [34] = species: Homo sapiens; test: Half life in human assessed as 1-(4-benzoylpiperazin-1-yl)-2-(4,7-dimethoxy-1H-pyrrolo[2,3-c]pyridin-3-yl)ethane-1,2-dione level; format: ADME; outline: as §2
[35] = Oral bioavailability in cynomolgus monkey at 10 mg/kg; format: ADME, organism-based, Macaca fascicularis; conditions: in vivo
Outline: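 Oral dose of 10 mpk given as a solution in PEG 400/ethanol.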

[36] = Oral bioavailability in rat at 1 mg/kg; format: ADME, organism-based; conditions: in vivo
Outline: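 Rat oral dosing at 1 mpk as a nanosuspension.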

[37] = Aqueous solubility of the compound; format: physicochemical; conditions: buffer
[38] = tested on: Human immunodeficiency virus 2; test: Antiviral activity against HIV2; format: functional
[39] = tested on: Simian immunodeficiency virus; test: Antiviral activity against SIV; format: functional
[40] = Solubility of the compound in acetonitrile; format: physicochemical

Cytochrome P450 3A4, sequence (P08684 whole entry): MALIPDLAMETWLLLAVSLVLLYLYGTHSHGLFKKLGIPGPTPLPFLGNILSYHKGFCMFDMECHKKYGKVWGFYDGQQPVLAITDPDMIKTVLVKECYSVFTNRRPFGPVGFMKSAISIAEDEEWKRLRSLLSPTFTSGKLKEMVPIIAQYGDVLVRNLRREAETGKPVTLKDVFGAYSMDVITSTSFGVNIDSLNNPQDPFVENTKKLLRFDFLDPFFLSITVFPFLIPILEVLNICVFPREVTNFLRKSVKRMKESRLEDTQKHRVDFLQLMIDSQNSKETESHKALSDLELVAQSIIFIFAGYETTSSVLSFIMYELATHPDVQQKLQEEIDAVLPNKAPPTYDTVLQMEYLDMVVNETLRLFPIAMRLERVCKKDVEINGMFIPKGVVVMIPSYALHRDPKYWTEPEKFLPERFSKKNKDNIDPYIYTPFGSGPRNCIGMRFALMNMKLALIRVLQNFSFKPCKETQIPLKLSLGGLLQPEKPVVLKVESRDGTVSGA

COc1ncc(OC)c2c(C(=O)C(=O)N3CCN(C(=O)c4ccccc4)CC3)c[nH]c12
T1/2 [1]: 2 to 3 min
T1/2 [2]: 0.717 h
pKa [3]: 2.9 to 9.3
fraction unbound [4]: 0.05
IC50 [5]: 87 nM
Kd [6]: 19.1 nM
Activity [7]: 0.72 log10/ml
half-life [8]: 10 h
EC50 [9]: 3 nM
EC50 [10]: 4.7 nM
EC50 [11]: 23 nM
EC50 [12]: 4.1 nM
EC50 [13]: 17.4 nM
EC50 [14]: > 1000 nM
EC50 [15]: 160 nM
EC50 [16]: > 2000 nM
EC50 [17]: ≥ 871 nM
Activity [18]: 0.96 log10/ml

COc1cnc(-n2cnc(C)n2)c2[nH]cc(C(=O)C(=O)N3CCN(C(=O)c4ccccc4)CC3)c12
T1/2 [2]: 7.63 h
solubility [19]: 0.02 mg/mL (≈ 42.2 µM)
bioavailability [20]: 52%
EC50 [21]: 0.14 nM
EC50 [9]: 0.4 nM
EC50 [10]: 0.5 nM
EC50 [11]: 1.7 nM
EC50 [12]: 0.7 nM
EC50 [13]: 2.2 nM
EC50 [16]: > 2000 nM
EC50 [17]: 57.6 nM
EC50 [22]: 2.24 nM
EC50 [23]: 0.34 nM
EC50 [24]: 1.14 nM
EC50 [25]: > 100 nM
EC50 [26]: 0.1 nM
EC50 [27]: 3.75 nM
EC50 [28]: 3.09 nM
EC50 [29]: 1.77 nM

O=C(C(=O)N1CCN(C(=O)c2ccccc2)CC1)c1c[nH]c2c(-n3ccnn3)ncc(F)c12
solubility [30]: 0.007 mg/mL (≈ 15.6 µM)

COc1cnc(-n2cc(C)cn2)c2[nH]cc(C(=O)C(=O)N3CCN(C(=O)c4ccccc4)CC3)c12
EC50 [21]: 0.41 nM

O=C(C(=O)N1CCN(C(=O)c2ccccc2)CC1)c1c[nH]c2c(-c3ncon3)ncc(F)c12
EC50 [21]: 1.3 nM

COc1cnc(-n2ccc(C)n2)c2[nH]cc(C(=O)C(=O)N3CCN(C(=O)c4ccccc4)CC3)c12
EC50 [21]: 0.11 nM

COc1cnc(-n2ccnn2)c2[nH]cc(C(=O)C(=O)N3CCN(C(=O)c4ccccc4)CC3)c12
EC50 [21]: 0.78 nM

COc1cnc(-n2cnc(C)n2)c2c1c(C(=O)C(=O)N1CCN(C(=O)c3ccccc3)CC1)cn2COP(=O)(O)O.NC(CO)(CO)CO [FOSTEMSAVIR TROMETHAMINE]
Activity [7]: <1 log10/ml
t1/2 (Homo sapiens [31]): 1.5 h
solubility [32]: > 11 mg/mL
bioavailability (Rattus norvegicus): 80 to 122%
bioavailability (Canis familiaris): 80 to 122%
bioavailability (Rhesus monkey): 80 to 122%

COc1ccnc2[nH]cc(C(=O)C(=O)N3CCN(C(=O)c4ccccc4)C[C@H]3C)c12
pKa [3]: 2.9 to 9.6
fraction unbound [4]: 0.27
IC50 [5]: 100 nM

COc1cnc(-n2cncn2)c2[nH]cc(C(=O)C(=O)N3CCN(C(=O)c4ccccc4)CC3)c12
IC50 (Cytochrome P450 3A4): 1000 nM
EC50 [21]: 0.21 nM

COc1cnc(OC)c2c1c(C(=O)C(=O)N1CCN(C(=O)c3ccccc3)CC1)cn2COP(=O)(O)O.NCCCC[C@H](N)C(=O)O
Tmax (Homo sapiens [33]): 0.5 to 1 h
t1/2 (Homo sapiens [34]): 1.5 h

O=C(C(=O)N1CCN(C(=O)c2ccccc2)CC1)c1c[nH]c2cccc(F)c12
bioavailability [35]: 100%
bioavailability [36]: 4%
solubility [37]: 0.005 mg/mL (≈ 13.2 µM)

O=C(C(=O)N1CCN(C(=O)c2ccccc2)CC1)c1c[nH]c2ccccc12
EC50 [38]: > 200000 nM
EC50 [39]: > 200000 nM

COc1cnc(Br)c2[nH]cc(C(=O)C(=O)N3CCN(C(=O)c4ccccc4)CC3)c12
solubility [40]: < 0.5 mg/mL
